Test results taken from paper PMC2906681 (Biochemical pharmacology, 2010).

Columns and labels:
[1] = test system: p21; test: p21 expression in HT-29 cells; assay type: cell-based; conditions: 12.5 µM with IFN-γ, 24 h, versus IFN-γ alone
How it was run: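 HT-29 cells were treated 24 h with IFN-γ at indicated amounts, with or without test compound at 12.5 µM. Cell lysates were immunoblotted for p21, with β-actin as loading reference.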

[2] = test system: pErk1/2 and Bcl-XL; test: pErk1/2 and Bcl-XL immunoblotting in TF-1/Shp2^E76K cells; assay type: cell-based; conditions: concentration-dependent
[3] = test system: Erk1/2 activation; test: EGF-stimulated Erk1/2 activation in MDA-MB-468 cells; assay type: cell-based; conditions: 0–20 µM tested, EGF 2 ng/ml 5 min
How it was run: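 Serum-starved MDA-MB-468 cells were pretreated with test compound (0–20 µM), then stimulated with EGF (2 ng/ml, 5 min). Cleared lysates were immunoblotted for dual-phosphorylated Erk1/2 and total Erk1/2.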

[4] = test system: ISRE-luciferase reporter; test: ISRE luciferase reporter assay in HT-29 cells; assay type: cell-based
How it was run: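 HT-29 cells (5 × 10^5 per well) were co-transfected by lipofection with 1.6 µg pISRE-Luc and 0.4 µg β-gal plasmids. They were then stimulated with 50 U/ml IFN-γ for 6 h or left unstimulated. Luciferase was normalized to β-galactosidase activity; two duplicate experiments (n = 4).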

[5] = test system: cells; test: Confocal laser scanning microscopy of compound uptake; assay type: in vitro ADME; conditions: 25 µM, 3 h
How it was run: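 TF-1/Shp2E76K cells grown in glass-bottom dishes were exposed to test compound at 25 µM for 3 h, then Hoechst 33342 (5 µg/ml) was added. Internal confocal sections were imaged with a 63X/1.40NA oil objective (2,520×), using 458 nm argon and 405 nm diode excitation with tunable emission filters. Compound fluorescence was viewed green.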

[6] = test system: TF-1/Shp2^E76K cells; test: Fluorescence uptake assay; assay type: in vitro ADME; conditions: 5 h incubation, ex/em 485/535 nm
How it was run: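 TF-1/Shp2E76K cells (6 × 10^5 in 1 ml RPMI1640/10% FBS) were incubated 5 h at 37 °C/5% CO2 with test compound or DMSO. Fluorescence (485/535 nm) was read in the whole suspension, then in cell-free medium (supernatant plus washes) and in twice-washed pellets. Fraction totals were expressed relative to the 100 µM suspension, set as 100%. Two duplicate experiments (n = 4).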

[7] = test system: STAT1 tyrosine phosphorylation; test: IFN-γ-stimulated STAT1 tyrosine phosphorylation in HT-29 cells; assay type: cell-based; conditions: 20 µM, 2 h pre-treatment, IFN-γ 20 U/ml
[8] = test system: MDA-MB-468 cells; test: Transwell cell migration assay; assay type: cell-based; conditions: EGF 10 ng/ml, 16 h
[9] = test system: paxillin dephosphorylation; test: EGF-induced paxillin tyrosine dephosphorylation in MDA-MB-468 cells; assay type: cell-based; conditions: 20 µM, 2 h; EGF 50 ng/ml 10 min
How it was run: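 Serum-starved MDA-MB-468 cells received test compound (20 µM, 2 h) and/or EGF (50 ng/ml, 10 min). Cells were lysed on ice in Tris buffer (pH 7.5) containing Na3VO4, NaF, pyrophosphate and protease inhibitors. Paxillin was immunoprecipitated, resolved by SDS-PAGE and immunoblotted with anti-phosphotyrosine and anti-paxillin antibodies.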

[10] = target: T1, Shp2 (Homo sapiens, UniProt Q06124); test: EGF-stimulated Shp2 PTP activity in immune complexes from MDA-MB-468 cells; assay type: cell-based; conditions: 20 µM pre-treatment overnight, EGF 50 ng/ml 10 min
T1 sequence (Q06124 1-593): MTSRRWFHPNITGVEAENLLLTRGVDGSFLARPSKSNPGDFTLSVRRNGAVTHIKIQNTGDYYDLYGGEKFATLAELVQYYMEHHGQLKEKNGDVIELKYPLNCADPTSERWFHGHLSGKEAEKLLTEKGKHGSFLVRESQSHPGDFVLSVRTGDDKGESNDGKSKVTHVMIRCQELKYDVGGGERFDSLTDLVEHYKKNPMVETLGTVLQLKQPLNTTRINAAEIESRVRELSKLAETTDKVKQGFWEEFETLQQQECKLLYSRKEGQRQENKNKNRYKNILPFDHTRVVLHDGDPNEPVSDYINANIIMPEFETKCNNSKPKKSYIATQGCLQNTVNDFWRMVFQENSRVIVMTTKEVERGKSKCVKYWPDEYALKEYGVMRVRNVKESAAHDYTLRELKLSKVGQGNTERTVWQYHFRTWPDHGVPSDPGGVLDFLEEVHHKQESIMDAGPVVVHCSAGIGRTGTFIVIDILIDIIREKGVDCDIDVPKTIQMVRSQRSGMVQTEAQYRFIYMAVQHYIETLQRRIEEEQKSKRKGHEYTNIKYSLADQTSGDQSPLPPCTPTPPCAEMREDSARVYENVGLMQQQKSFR
How it was run: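 Sub-confluent MDA-MB-468 cells were serum-starved 18 h in DMEM/0.1% BSA, pretreated overnight with test compound (20 or 100 µM), then EGF-stimulated (50 ng/ml, 10 min). Lysate (0.2 mg, Hepes pH 7.4 PTP lysis buffer) was immunoprecipitated with anti-Shp2/protein G for 2 h at 4 °C and washed. Complexes were reacted with 50 µM DiFMUP for 20 min at room temperature, and DiFMU fluorescence was read. Pellets were immunoblotted for Shp2. Two experiments, duplicates.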

[11] = target: T2, GST-Shp2 PTP domain protein (Homo sapiens, UniProt Q06124); test: In vitro Shp2 PTP activity inhibition assay; assay type: biochemical
T2 sequence (Q06124 247-517 limits assumed): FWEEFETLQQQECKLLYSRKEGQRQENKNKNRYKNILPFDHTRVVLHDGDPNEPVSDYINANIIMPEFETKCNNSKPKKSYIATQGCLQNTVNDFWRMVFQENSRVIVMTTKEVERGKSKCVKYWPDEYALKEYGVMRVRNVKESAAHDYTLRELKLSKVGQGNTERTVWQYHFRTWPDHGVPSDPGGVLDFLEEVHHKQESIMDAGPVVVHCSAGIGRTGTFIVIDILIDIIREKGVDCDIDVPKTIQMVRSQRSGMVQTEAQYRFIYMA

[12] = test system: TF-1/Shp2^E76K cells; test: Cell growth assay; assay type: cell-based; conditions: 96 h, read-out: concentration giving a 50% decrease in viable cells
How it was run: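 TF-1/Shp2E76K cells were plated at 1,000 cells/well in triplicate in RPMI1640/10% FBS without GM-CSF, with test compound. The compound volume was ≤0.1% of the total. Cells were incubated 4 days at 37 °C/5% CO2, then relative viable cell number was read with CellTiterGlo. Data came from two triplicate experiments.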

COC(=O)c1cccc(N/N=C2\C(=O)Nc3ccc(S(=O)(=O)NCc4ccc(F)cc4)cc32)c1 [SPI-112Me, (Z)-3-(2-(5-(N-(4-fluorobenzyl)sulfamoyl)-2-oxoindolin-3-ylidene)hydrazinyl)benzoic acid methyl ester]
p21 expression [1]: higher levels of p21 | amounts of pErk1/2 and Bcl-XL [2]: reduced | concentration at which inhibition of EGF-stimulated pErk1/2 signal was observed [3]: 10 µM | activation of ISRE luciferase activity ([4]; 10 µM SPI-112Me plus IFN-γ 50 U/ml): 54% | activation of ISRE luciferase activity ([4]; 25 µM SPI-112Me plus IFN-γ 50 U/ml): 98% | green fluorescence in confocal images of internal sections of cells [5]: readily detectable | fluorescent signal associated with the cell pellets [6]: substantial amount | effect on IFN-γ-stimulated STAT1 tyrosine phosphorylation [7]: increased amount of tyrosine-phosphorylated STAT1 | reduction of EGF-stimulated cell migration ([8]; 12.5 µM): 62% | effect on EGF-stimulated cell migration ([8]; 25 µM): completed blocked | effect on EGF-induced paxillin tyrosine dephosphorylation [9]: prevented | reduction of EGF-stimulated Shp2 PTP activity [10]: 77% | IC50 [11]: > 100 µM | IC50 [12]: 10 µM
